Legend:
P388 [1] = assay: Antitumor activity against mouse P388 cells allografted in ip dosed mouse assessed as increase in life span at optimal dose administered qd from day 1 to day 9 post tumor implantation relative to control; type: functional
Mus musculus [2] = assay: Toxicity in ip dosed mouse allografted with mouse L1210 cells assessed as dose required for optimal activity administered qd on day 1, 5 and 9 post tumor implantation; type: organism-based; settings: in vivo
Outline: (§1)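 Tumour cells were implanted ip (intracerebrally for IC-L1210), with the compound given in 0.9% saline ip, or orally to nonfasting mice in PO-L1210. Dose–response series each halved the preceding dose, expressed as mg/kg per injection. Activity was read as % increase in life-span (% ILS) over untreated controls, and from this the minimum, optimal and maximum active doses were taken.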

Mus musculus [3] = assay: Toxicity in ip dosed mouse allografted with mouse L1210 cells assessed as dose required for optimal activity administered every 6 hrs on day 1, 5 and 9 post tumor implantation; type: organism-based; settings: in vivo; outline: as §1
L1210 [4] = assay: Antitumor activity against mouse L1210 cells allografted in po dosed mouse assessed as dose required for maximal activity administered qd from day 1 to day 9 post tumor implantation; type: functional; outline: as §1
P388 [5] = assay: Antitumor activity against mouse P388 cells allografted in ip dosed mouse assessed as dose required for minimal activity administered qd from day 1 to day 9 post tumor implantation; type: functional; settings: read-out: MED; outline: as §1
P388 [6] = assay: Antitumor activity against mouse P388 cells allografted in ip dosed mouse assessed as change in body weight at optimal dose administered qd from day 1 to day 9 post tumor implantation measured on day 5 relative to control; type: functional
Outline: (§2)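 Mice bearing tumour cells implanted ip (intracerebrally in the IC-L1210 system) got compound in 0.9% saline ip on the stated schedule, or orally to nonfasting animals in the PO-L1210 system. Day-1 dosing, per day, or every 6 h counted from implantation. The value is the difference in average body weight change (g) on day 5 between the optimal-dose group (T) and controls (C).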

B16 [7] = assay: Antitumor activity against mouse B16 cells allografted in ip dosed mouse assessed as increase in life span at optimal dose administered qd from day 1 to day 9 post tumor implantation relative to control; type: functional
L1210 [8] = assay: Antitumor activity against mouse L1210 cells allografted in ip dosed mouse assessed as change in body weight at optimal dose administered qd from day 1 to day 9 post intracerebral tumor implantation measured on day 5 relative to control; type: functional; outline: as §2
L1210 [9] = assay: Antitumor activity against mouse L1210 cells allografted in ip dosed mouse assessed as dose required for minimal activity administered every 6 hrs on day 1, 5 and 9 post tumor implantation; type: functional; settings: read-out: MED; outline: as §1
L1210 [10] = assay: Antitumor activity against mouse L1210 cells allografted in ip dosed mouse assessed as dose required for minimal activity administered qd from day 1 to day 9 post intracerebral tumor implantation; type: functional; settings: read-out: MED; outline: as §1
Mus musculus [11] = assay: Toxicity in ip dosed mouse allografted with mouse L1210 cells assessed as dose required for optimal activity administered qd on day 1 post tumor implantation; type: organism-based; settings: in vivo; outline: as §1
L1210 [12] = assay: Antitumor activity against mouse L1210 cells allografted in ip dosed mouse assessed as increase in life span at optimal dose administered qd on day 1 post tumor implantation relative to control; type: functional
Outline: (§3)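 L1210 leukemia cells implanted ip in mice. Drug given ip in 0.9% saline: day 1 only (QD1); days 1, 5, 9 (Q4D); every 6 h on days 1, 5, 9 (Q4D(Q6H)); or days 1-9 (QD1-9). Dose-response run in twofold steps, dose in mg/kg per injection. % ILS versus untreated controls at the optimal dose. Toxicity taken as test minus control body-weight change on day 5.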

L1210 [13] = assay: Antitumor activity against mouse L1210 cells allografted in po dosed mouse assessed as change in body weight at optimal dose administered qd from day 1 to day 9 post tumor implantation measured on day 5 relative to control; type: functional; outline: as §2
L1210 [14] = assay: Antitumor activity against mouse L1210 cells allografted in ip dosed mouse assessed as increase in life span at optimal dose administered qd from day 1 to day 9 post tumor implantation relative to control; type: functional; outline: as §3
L1210 [15] = assay: Antitumor activity against mouse L1210 cells allografted in ip dosed mouse assessed as increase in life span at optimal dose administered every 6 hrs on day 1, 5 and 9 post tumor implantation relative to control; type: functional; outline: as §3
L1210 [16] = assay: Antitumor activity against mouse L1210 cells allografted in ip dosed mouse assessed as dose required for maximal activity administered every 6 hrs on day 1, 5 and 9 post tumor implantation; type: functional; outline: as §1
L1210 [17] = assay: Antitumor activity against mouse L1210 cells allografted in ip dosed mouse assessed as change in body weight at optimal dose administered qd on day 1, 5 and 9 post tumor implantation measured on day 5 relative to control; type: functional; outline: as §2
L1210 [18] = assay: Antitumor activity against mouse L1210 cells allografted in ip dosed mouse assessed as dose required for minimal activity administered qd on day 1 post tumor implantation; type: functional; settings: 24 h, read-out: MED; outline: as §1
L1210 [19] = assay: Antitumor activity against mouse L1210 cells allografted in ip dosed mouse assessed as increase in life span at optimal dose administered qd on day 1, 5 and 9 post tumor implantation relative to control; type: functional; outline: as §3
Mus musculus [20] = assay: Toxicity in po dosed mouse allografted with mouse L1210 cells assessed as dose required for optimal activity administered qd from day 1 to day 9 post tumor implantation; type: organism-based; settings: in vivo; outline: as §1
B16 [21] = assay: Antitumor activity against mouse B16 cells allografted in ip dosed mouse assessed as change in body weight at optimal dose administered qd from day 1 to day 9 post tumor implantation measured on day 5 relative to control; type: functional; outline: as §2
L1210 [22] = assay: Antitumor activity against mouse L1210 cells allografted in ip dosed mouse assessed as dose required for maximal activity administered qd from day 1 to day 9 post intracerebral tumor implantation; type: functional; outline: as §1
L1210 [23] = assay: Antitumor activity against mouse L1210 cells allografted in ip dosed mouse assessed as change in body weight at optimal dose administered qd from day 1 to day 9 post tumor implantation measured on day 5 relative to control; type: functional; outline: as §2
L1210 [24] = assay: Antitumor activity against mouse L1210 cells allografted in ip dosed mouse assessed as dose required for minimal activity administered qd from day 1 to day 9 post tumor implantation; type: functional; settings: read-out: MED; outline: as §1
Mus musculus [25] = assay: Toxicity in ip dosed mouse allografted with mouse L1210 cells assessed as dose required for optimal activity administered qd from day 1 to day 9 post intracerebral tumor implantation; type: organism-based; settings: in vivo; outline: as §1
L1210 [26] = assay: Antitumor activity against mouse L1210 cells allografted in ip dosed mouse assessed as increase in life span at optimal dose administered qd from day 1 to day 9 post intracerebral tumor implantation relative to control; type: functional
Outline: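 L1210 cells implanted intracerebrally in mice. Drug given ip in 0.9% saline, dose-response in twofold dose steps (mg/kg per injection). Antitumor effect as % increase in life-span over untreated controls at the optimal dose. Test minus control body-weight change recorded on day 5.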

Mus musculus [27] = assay: Toxicity in ip dosed mouse allografted with mouse L1210 cells assessed as dose required for optimal activity administered qd from day 1 to day 9 post tumor implantation; type: organism-based; settings: in vivo; outline: as §1
P388 [28] = assay: Antitumor activity against mouse P388 cells allografted in ip dosed mouse assessed as dose required for maximal activity administered qd from day 1 to day 9 post tumor implantation; type: functional; outline: as §1
L1210 [29] = assay: Antitumor activity against mouse L1210 cells allografted in ip dosed mouse assessed as change in body weight at optimal dose administered every 6 hrs on day 1, 5 and 9 post tumor implantation measured on day 5 relative to control; type: functional; outline: as §2
L1210 [30] = assay: Antitumor activity against mouse L1210 cells allografted in ip dosed mouse assessed as dose required for maximal activity administered qd on day 1, 5 and 9 post tumor implantation; type: functional; outline: as §1

SMILES	ILS (P388 [1]) [%]	Activity (Mus musculus [2]) [mg/kg]	Activity (Mus musculus [3]) [mg/kg]	MAD (L1210 [4]) [mg/kg]	minimal effective dose (P388 [5]) [mg/kg]	Activity (P388 [6]) [g]	ILS (B16 [7]) [%]	Activity (L1210 [8]) [g]	minimal effective dose (L1210 [9]) [mg/kg]	minimal effective dose (L1210 [10]) [mg/kg]	Activity (Mus musculus [11]) [mg/kg]	ILS (L1210 [12]) [%]	Activity (L1210 [13]) [g]	ILS (L1210 [14]) [%]	ILS (L1210 [15]) [%]	MAD (L1210 [16]) [mg/kg]	Activity (L1210 [17]) [g]	minimal effective dose (L1210 [18]) [mg/kg]	ILS (L1210 [19]) [%]	Activity (Mus musculus [20]) [mg/kg]	also measured
Nc1ncn([C@@H]2O[C@H](CO)[C@@H](O)[C@H]2O)c(=O)n1 [AZACITIDINE]	127	10	5	25	0.75	-4.3	20	-0.5	1.25	0.75	50	73	-4.1	128	126	5	-1.5	12.5	94	12.5	Activity (B16 [21]): 1.5 g; MAD (L1210 [22]): 0.75 mg/kg; Activity (L1210 [23]): -3 g; minimal effective dose (L1210 [24]): 0.75 mg/kg; Activity (Mus musculus [25]): 0.75 mg/kg; ILS (L1210 [26]): 28%; Activity (Mus musculus [27]): 3 mg/kg; MAD (P388 [28]): 3 mg/kg; Activity (L1210 [29]): -1.5 g; MAD (L1210 [30]): 20 mg/kg
Cl.NC1=NC(=O)N([C@@H]2O[C@H](CO)[C@@H](O)[C@H]2O)CN1	85	600	125	400	12.5	-4.3	19	-1.9	9.4	25	600	34	-4.4	116	68	150	-4.3	300	96	400	Activity (B16 [21]): -3.3 g; MAD (L1210 [22]): 100 mg/kg; Activity (L1210 [23]): -3.9 g; minimal effective dose (L1210 [24]): 3.13 mg/kg; Activity (Mus musculus [25]): 100 mg/kg; ILS (L1210 [26]): 46%; Activity (Mus musculus [27]): 100 mg/kg; MAD (P388 [28]): 200 mg/kg; Activity (L1210 [29]): -2.5 g; MAD (L1210 [30]): 600 mg/kg
